Source: ChEMBL document CHEMBL2203165, “Glycolysis inhibitor screening identifies the bis-geranylacylphloroglucinol protonophore moronone from Moronobea coccinea” (2012)
Activity calls are given as the source filed them. No cut-off for these calls is given here.

What was measured:
MDA-MB-231 [1] = test: Inhibition of cell viability of human MDA-MB-231 cells at 1 mM after 48 hrs by sulforhodamine B method; assay type: functional; settings: MDA-MB-231, 48 h
Method in brief: (§1)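 MDA-MB-231 cells are plated at 3×10^4 per well in RPMI 1640 with 10% FBS. After 24 h, compound diluted in serum-free medium is added, with DMSO below 0.5%. Cells are incubated 48 h at 37 °C and viability is read by sulforhodamine B as % inhibition of untreated control. Concentration-response runs are in half-log steps.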

MDA-MB-231 [2] = test: Inhibition of cell viability of human MDA-MB-231 cells at 3 mM after 48 hrs by sulforhodamine B method in presence of 1 uM F1F0-ATPase inhibitor oligomycin; assay type: functional, cell-based
MDA-MB-231 [3] = test: Effect on lactate production in human MDA-MB-231 cells at […] measured per ug of cellular protein after 48 hrs by enzyme based assay (reference value: 40.5 +/- 6 nmol/ug of cellular protein); assay type: functional
MDA-MB-231 [4] = test: Increase in cellular glucose consumption in human MDA-MB-231 cells at […] measured per ug of cellular protein after 48 hrs by enzyme based assay (reference value: 43 +/- 8.4 nmol/ug of cellular protein); assay type: functional
MDA-MB-231 [5] = test: Inhibition of cell viability of human MDA-MB-231 cells at 10 mM after 48 hrs by sulforhodamine B method; assay type: functional, cell-based; method in brief: as §1
MDA-MB-231 [6] = test: Inhibition of cell viability of human MDA-MB-231 cells at 3 mM after 48 hrs by sulforhodamine B method; assay type: functional; settings: MDA-MB-231, 48 h; method in brief: as §1
MDA-MB-231 [7] = test: Inhibition of cell viability of human MDA-MB-231 cells at 30 mM after 48 hrs by sulforhodamine B method; assay type: functional, cell-based; method in brief: as §1
MDA-MB-231 [8] = test: Inhibition of cell viability of human MDA-MB-231 cells at 3 mM after 48 hrs by sulforhodamine B method in presence of 1 uM mitochondrial ETC complex III inhibitor antimycin A; assay type: functional, cell-based
MDA-MB-231 [9] = test: Increase in cellular glucose consumption in human MDA-MB-231 cells at […] measured per ug of cellular protein after 24 hrs by enzyme based assay (reference value: 17.2 +/- 2 nmol/ug of cellular protein); assay type: functional
MDA-MB-231 [10] = test: Effect on lactate production in human MDA-MB-231 cells at […] measured per ug of cellular protein after 24 hrs by enzyme based assay (reference value: 23.6 +/- 2 nmol/ug of cellular protein); assay type: functional
MDA-MB-231 [11] = test: Decrease in mitochondrial membrane potential in human MDA-MB-231 cells assessed as decline in respiration rate at 3 uM after 48 hrs; assay type: functional, cell-based
Method in brief: (§2)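 Oxygen consumption of intact MDA-MB-231 or T47D cells measured with a Clark-type electrode, no FBS present; compound tested at 0.1, 0.3, 1 and 3 μM; rate normalized to untreated control. Average + standard deviation from three independent experiments (n = 3).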

MDA-MB-231 [12] = test: Decrease in mitochondrial membrane potential in human MDA-MB-231 cells assessed as decline in respiration rate at 1 uM after 48 hrs; assay type: functional, cell-based; method in brief: as §2
MDA-MB-231 [13] = test: Increase in cellular glucose consumption in human MDA-MB-231 cells at 10 uM measured per ug of cellular protein after 48 hrs by enzyme based assay (reference value: 43 +/- 8.4 nmol/ug of cellular protein); assay type: functional
MDA-MB-231 [14] = test: Increase in cellular glucose consumption in human MDA-MB-231 cells at 3 uM measured per ug of cellular protein after 48 hrs by enzyme based assay (reference value: 43 +/- 8.4 nmol/ug of cellular protein); assay type: functional
MDA-MB-231 [15] = test: Increase in cellular glucose consumption in human MDA-MB-231 cells at 1 uM measured per ug of cellular protein after 48 hrs by enzyme based assay (reference value: 43 +/- 8.4 nmol/ug of cellular protein); assay type: functional
MDA-MB-231 [16] = test: Cytotoxicity against human MDA-MB-231 cells assessed as inhibition of cell proliferation/viability at 30 uM in presence of 0.1 uM rotenone mitochondrial electron transport inhibitor; assay type: functional
Method in brief: (§3)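 MDA-MB-231 cells in RPMI 1640 with 10% FBS, plated 3×10^4/well; after 24 h, compound diluted in serum-free medium added with or without rotenone (0.1 μM final), DMSO <0.5%. 48 h at 37 °C; viability by sulforhodamine B; % inhibition of untreated control; two independent experiments each in triplicate (n = 6).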

MDA-MB-231 [17] = test: Increase in cellular respiration in human MDA-MB-231 cells assessed as increase in oxygen consumption at 0.1 to 1 uM after 48 hrs; assay type: functional, cell-based; method in brief: as §2
MDA-MB-231 [18] = test: Increase in cellular glucose consumption in human MDA-MB-231 cells at 1 uM measured per ug of cellular protein after 24 hrs by enzyme based assay (reference value: 17.2 +/- 2 nmol/ug of cellular protein); assay type: functional
T47D [19] = test: Decrease in mitochondrial membrane potential in human T47D cells assessed as decline in respiration rate at 3 uM after 48 hrs; assay type: functional, cell-based; method in brief: as §2
MDA-MB-231 [20] = test: Effect on lactate production in human MDA-MB-231 cells at 10 uM measured per ug of cellular protein after 24 hrs by enzyme based assay (reference value: 23.6 +/- 2 nmol/ug of cellular protein); assay type: functional
MDA-MB-231 [21] = test: Increase in cellular glucose consumption in human MDA-MB-231 cells at 10 uM measured per ug of cellular protein after 24 hrs by enzyme based assay (reference value: 17.2 +/- 2 nmol/ug of cellular protein); assay type: functional
T47D [22] = test: Decrease in mitochondrial membrane potential in human T47D cells assessed as decline in respiration rate at 1 uM after 48 hrs; assay type: functional, cell-based; method in brief: as §2
MDA-MB-231 [23] = test: Effect on lactate production in human MDA-MB-231 cells at 3 uM measured per ug of cellular protein after 24 hrs by enzyme based assay (reference value: 23.6 +/- 2 nmol/ug of cellular protein); assay type: functional
T47D [24] = test: Increase in cellular respiration in human T47D cells assessed as increase in oxygen consumption at 0.1 to 1 uM after 48 hrs; assay type: functional, cell-based; method in brief: as §2
MDA-MB-231 [25] = test: Effect on lactate production in human MDA-MB-231 cells at 1 uM measured per ug of cellular protein after 24 hrs by enzyme based assay (reference value: 23.6 +/- 2 nmol/ug of cellular protein); assay type: functional
MDA-MB-231 [26] = test: Cytotoxicity against human MDA-MB-231 cells assessed as inhibition of cell proliferation/viability at 0.1 to 10 uM in presence of 0.1 uM rotenone mitochondrial electron transport inhibitor; assay type: functional, cell-based; method in brief: as §3
MDA-MB-231 [27] = test: Increase in cellular glucose consumption in human MDA-MB-231 cells at 3 uM measured per ug of cellular protein after 24 hrs by enzyme based assay (reference value: 17.2 +/- 2 nmol/ug of cellular protein); assay type: functional
MDA-MB-231 [28] = test: Stimulation of oligomycin-induced state 4 respiration in human MDA-MB-231 cells at 1 uM; assay type: functional, cell-based
Method in brief: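 Oligomycin (1 μM) added to MDA-MB-231 cells in a Clark-type electrode chamber to initiate state 4 respiration. Compound (1 μM) then added and oxygen consumption followed. Rate normalized to untreated control.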

MDA-MB-231 [29] = test: Effect on lactate production in human MDA-MB-231 cells at 3 uM measured per ug of cellular protein after 48 hrs by enzyme based assay (reference value: 40.5 +/- 6 nmol/ug of cellular protein); assay type: functional
MDA-MB-231 [30] = test: Effect on lactate production in human MDA-MB-231 cells at 1 uM measured per ug of cellular protein after 48 hrs by enzyme based assay (reference value: 40.5 +/- 6 nmol/ug of cellular protein); assay type: functional
MDA-MB-231 [31] = test: Effect on lactate production in human MDA-MB-231 cells at 10 uM measured per ug of cellular protein after 48 hrs by enzyme based assay (reference value: 40.5 +/- 6 nmol/ug of cellular protein); assay type: functional
MDA-MB-231 [32] = test: Inhibition of cell viability of human MDA-MB-231 cells at 0.1 uM after 48 hrs by sulforhodamine B method; assay type: functional; settings: MDA-MB-231, 48 h; method in brief: as §1
MDA-MB-231 [33] = test: Increase in cellular glucose consumption in human MDA-MB-231 cells at 0.1 uM measured per ug of cellular protein after 48 hrs by enzyme based assay (reference value: 43 +/- 8.4 nmol/ug of cellular protein); assay type: functional
MDA-MB-231 [34] = test: Effect on lactate production in human MDA-MB-231 cells at 0.1 uM measured per ug of cellular protein after 48 hrs by enzyme based assay (reference value: 40.5 +/- 6 nmol/ug of cellular protein); assay type: functional
MDA-MB-231 [35] = test: Effect on lactate production in human MDA-MB-231 cells at 0.1 uM measured per ug of cellular protein after 24 hrs by enzyme based assay (reference value: 23.6 +/- 2 nmol/ug of cellular protein); assay type: functional
MDA-MB-231 [36] = test: Increase in cellular glucose consumption in human MDA-MB-231 cells at 0.1 uM measured per ug of cellular protein after 24 hrs by enzyme based assay (reference value: 17.2 +/- 2 nmol/ug of cellular protein); assay type: functional

OC[C@H]1O[C@@H](O)C[C@@H](O)[C@@H]1O was tested, and the inhibition at 1000 µM (MDA-MB-231 [1]) was 4%, the inhibition (MDA-MB-231 [2]) was “Active” and the Activity (MDA-MB-231 [3]) was 52.8 nmol. The Activity (MDA-MB-231 [4]) was 50.2 nmol, the inhibition (MDA-MB-231 [5]) was “Active” and the inhibition at 3000 µM (MDA-MB-231 [6]) was 8%. For the same compound, the inhibition (MDA-MB-231 [7]) was “Active”, the inhibition (MDA-MB-231 [8]) was “Active” and the Activity (MDA-MB-231 [9]) was 22.5 nmol. For the same compound, the Activity (MDA-MB-231 [10]) was 26.3 nmol.
For CC(C)=CCC/C(C)=C/CC1(C/C=C(\C)CCC=C(C)C)C(O)=CC(=O)C(C(=O)c2ccccc2)=C1O (stereo unspecified) [MORONONE], the Activity (MDA-MB-231 [11]) was “Active”, the Activity (MDA-MB-231 [12]) was “Active” and the Activity (MDA-MB-231 [13]) was 168.4 nmol. The Activity (MDA-MB-231 [14]) was 73.4 nmol, the Activity (MDA-MB-231 [15]) was 44.7 nmol and the “inhibition (INH)” value (MDA-MB-231 [16]) was 68%. The Activity (MDA-MB-231 [17]) was “Active”, the Activity (MDA-MB-231 [18]) was 26.7 nmol and the Activity (T47D [19]) was “Active”. For the same compound, the Activity (MDA-MB-231 [20]) was 59.5 nmol, the Activity (MDA-MB-231 [21]) was 45.8 nmol and the Activity (T47D [22]) was “Active”. The Activity (MDA-MB-231 [23]) was 25.4 nmol, the Activity (T47D [24]) was “Active” and the Activity (MDA-MB-231 [25]) was 21.9 nmol. The Activity (MDA-MB-231 [26]) was “Active”, the Activity (MDA-MB-231 [27]) was 25.9 nmol and the Activity (MDA-MB-231 [28]) was “Active”. It also gave an Activity (MDA-MB-231 [29]) of 67.3 nmol, an Activity (MDA-MB-231 [30]) of 49.3 nmol and an Activity (MDA-MB-231 [31]) of 168.5 nmol.
With C=C(C)[C@H]1Cc2c(ccc3c2O[C@@H]2COc4cc(OC)c(OC)cc4[C@@H]2C3=O)O1 [ROTENONE] the inhibition at 0.1 µM (MDA-MB-231 [32]) was 7%, the Activity (MDA-MB-231 [33]) was 177.6 nmol and the Activity (MDA-MB-231 [34]) was 190.4 nmol. For the same compound, the Activity (MDA-MB-231 [35]) was 75.7 nmol and the Activity (MDA-MB-231 [36]) was 37.5 nmol.
